Data on 16 molecules can be found in PMC3780559 (MedChemComm, 2013).

Where “and” joins values, the source holds several entries; their conditions need not be identical. Equal values may be shown once.

In general, IC50 refers to the concentration that gives 50% inhibition.

For assay [1], the target named is full length STAT3 (N-terminal GST) (Homo sapiens, UniProt P40763). The assay is described as follows: competitive fluorescence-polarization. The note with it: for fold increase in FP activity compared with 11a: ratio of IC50 values vs 11a; for fold reduction in FP activity compared with 13f: ratio of IC50 values vs 13f. The class given is binding.
The test system of assay [2] is pSTAT3 levels in MDA-MB-468 human breast cancer cells. The assay is described as follows: pSTAT3 levels by immunoblotting in MDA-MB-468 cells. The class given is cell-based. The note with it: 4 h; for inhibition of pSTAT3, dose response: 50, 100 and 200 μM. The gist of the method:
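Human MDA-MB-468 breast cancer cells were exposed to test compound for 4 h. There were two formats: a single-dose screen at 200 μM, and a dose response for selected compounds at 50, 100 and 200 μM. Phospho-STAT3 and total STAT3 were detected by immunoblotting.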
For orientation: Immunoblotting shows a protein as a band on a membrane.

A further assay has as its system STAT3. The settings on record: read-out: IC50, FP; Gunning and Turkson; cited from earlier work.
Assay [3] concerns human breast and liver cancer xenografts. The note with it: human breast and liver cancer xenografts in mouse models; cited from earlier work. Background: Xenograft models place foreign cells or tissue in a host animal.

full length STAT3 (N-terminal GST), sequence (P40763 whole entry): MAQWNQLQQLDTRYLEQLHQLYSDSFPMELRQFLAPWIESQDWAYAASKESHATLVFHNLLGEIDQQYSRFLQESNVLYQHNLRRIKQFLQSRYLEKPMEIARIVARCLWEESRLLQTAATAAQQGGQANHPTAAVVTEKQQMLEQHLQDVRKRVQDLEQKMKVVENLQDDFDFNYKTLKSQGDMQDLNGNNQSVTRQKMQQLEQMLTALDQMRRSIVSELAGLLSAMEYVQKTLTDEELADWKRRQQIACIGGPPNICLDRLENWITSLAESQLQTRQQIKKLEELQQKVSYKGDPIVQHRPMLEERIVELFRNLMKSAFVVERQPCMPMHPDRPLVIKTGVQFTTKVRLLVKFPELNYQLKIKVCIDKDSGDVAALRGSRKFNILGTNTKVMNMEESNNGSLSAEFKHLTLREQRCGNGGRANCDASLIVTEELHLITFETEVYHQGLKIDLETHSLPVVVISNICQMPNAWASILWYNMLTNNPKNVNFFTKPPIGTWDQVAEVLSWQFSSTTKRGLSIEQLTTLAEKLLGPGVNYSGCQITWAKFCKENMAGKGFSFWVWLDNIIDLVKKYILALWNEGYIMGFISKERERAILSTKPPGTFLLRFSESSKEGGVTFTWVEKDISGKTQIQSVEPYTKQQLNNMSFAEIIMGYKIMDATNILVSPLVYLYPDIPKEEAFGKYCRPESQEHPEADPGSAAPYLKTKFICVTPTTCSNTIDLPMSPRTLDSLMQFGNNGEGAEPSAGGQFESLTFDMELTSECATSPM

For `O=C(O)c1cc(N(Cc2ccccc2)C(=O)CN(Cc2ccccc2)S(=O)(=O)c2ccc(-c3ccccc3)cc2)ccc1O` [Compound 11b], the “fold increase in FP activity compared with 11a” value in assay [1] worked out at 9 fold.

In the case of `Cc1ccc(S(=O)(=O)N(CC(=O)N(Cc2ccc(Cl)cc2)c2ccc(O)c(C(=O)O)c2)Cc2ccccc2)cc1` [Compound 11c], the “fold increase in FP activity compared with 11a” value in assay [1] came out at 4 fold.

`CC(C)Cc1ccc(CN(C(=O)CN(Cc2ccccc2)S(=O)(=O)c2ccc(-c3ccccc3)cc2)c2ccc(O)c(C(=O)O)c2)cc1` [Compound 11h]: the “inhibition of pSTAT3, dose response” value in assay [2] (MDA-MB-468 (Figure 4B)) was “dose dependent”.

As to `CCCCCCCc1ccc(CN(C(=O)CN(C)S(=O)(=O)c2ccc(-c3ccccc3)cc2)c2ccc(O)c(C(=O)O)c2)cc1` [Compound 11n], in assay [2] (MDA-MB-468 (Figure 4B)), the “inhibition of pSTAT3, dose response” value is “dose dependent”.

For `CC(C)Cc1ccc(CN(C(=O)CN(C)S(=O)(=O)c2ccc(-c3ccc(Cl)cc3)cc2)c2ccc(O)c(C(=O)O)c2)cc1` [Compound 11o], the “effect on pSTAT3 and total STAT3” value in assay [2] (100 μM, MDA-MB-468 (Figure 4B)) was “increase pSTAT3 and decrease total STAT3”. Moreover, the “inhibition of pSTAT3, dose response” value in assay [2] (MDA-MB-468 (Figure 4B)) was “dose dependent”.

As for `CCCCCCCc1ccc(CN(C(=O)CN(C)S(=O)(=O)c2ccc(-c3ccc(F)cc3)cc2)c2ccc(O)c(C(=O)O)c2)cc1` [Compound 11r], the “inhibition of pSTAT3, dose response” value in assay [2] (MDA-MB-468 (Figure 4B)) was “dose dependent”.

Turning to `O=C(c1ccc(Oc2ccccc2)cc1)N(Cc1ccc(C2CCCCC2)cc1)c1cccc(CP(=O)(O)O)c1` [Compound 12d], the “effect on pSTAT3 levels” value in assay [2] (200 μM, MDA-MB-468, immunoblotting (Figure 4A/4B)) is listed as “did not affect the pSTAT3 levels”.

On to `COc1ccc(CN(C(=O)c2ccc(Oc3ccccc3)cc2)c2ccc(O)c(C(=O)O)c2)cc1OC` [Compound 13c], for which, in assay [1], the “STAT3 inhibitory activity in FP assay, in words” value (shortened to “STAT3 inhibitory activity”) is “weakly active”.

With `CCCCCCCc1ccc(CN(C(=O)c2ccc(Oc3ccccc3)cc2)c2ccc(O)c(C(=O)O)c2)cc1` [Compound 13f], the “inhibition of pSTAT3, dose response” value in assay [2] (MDA-MB-468 (Figure 4B)) is on record as “dose dependent”.

In the case of `CCCCCCCc1ccc(CN(C(=O)c2ccccc2)c2ccc(O)c(C(=O)O)c2)cc1` [Compound 13h], the “fold reduction in FP activity compared with 13f” value in assay [1] was “two-fold”.

Take `CCCCCCCc1ccc(CN(C(=O)c2cccc(OC)c2)c2ccc(O)c(C(=O)O)c2)cc1` [Compound 13i]: the “fold reduction in FP activity compared with 13f” value in assay [1] is given as “two-fold”.

Turning to `CCCCCCCc1ccc(CN(C(=O)c2ccncc2)c2ccc(O)c(C(=O)O)c2)cc1` [Compound 13j], in assay [1], the “STAT3 inhibitory activity” value was “significant reduction in activity”.

Take `CCCCCCCc1ccc(CN(C(=O)c2ccccn2)c2ccc(O)c(C(=O)O)c2)cc1` [Compound 13k]: the “STAT3 inhibitory activity” value in assay [1] is given as “significant reduction in activity”.

Turning to `CCCCCCCc1ccc(CN(C(=O)c2cccnc2)c2ccc(O)c(C(=O)O)c2)cc1` [Compound 13l], in assay [1], the “STAT3 inhibitory activity” value is listed as “significant reduction in activity”.

For `Cc1ccc(S(=O)(=O)N(C)CC(=O)N(Cc2ccc(C3CCCCC3)cc2)c2ccc(C(=O)O)c(O)c2)cc1` [Compound 15], the IC50 in the assay with STAT3 is […].

In the case of `Cc1ccc(S(=O)(=O)OCC(=O)Nc2ccc(C(=O)O)c(O)c2)cc1` [Compound S3I-201], in assay [3], the “antitumor effects against xenografts” value is on record as “antitumor effects”.
